Test results: ChEMBL document CHEMBL3352680, “Triterpene lactones from cultures of Ganoderma sp. KM01” (J Nat Prod, 2014)
The source made the active and inactive calls. The calls are words filed in the database; no cut-off is given here.

How the values were obtained:
[1] = system: NCI-H187 (human); experiment: Cytotoxicity against human NCI-H187 cells up to 10 uM by colorimetric method
[2] = system: MCF7; experiment: Cytotoxicity against human MCF7 cells up to 10 uM by colorimetric method; format: functional, cell-based
[3] = system: KB; experiment: Cytotoxicity against human KB cells up to 10 uM by colorimetric method; format: functional, cell-based
[4] = system: Plasmodium falciparum; experiment: Antimalarial activity against multidrug-resistant Plasmodium falciparum K1 assessed as reduction in parasite growth by [3H]-hypoxanthine uptake assay; format: functional, organism-based
Summary of the method: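 P. falciparum K1 (multidrug-resistant) maintained in continuous in vitro culture. Microculture radioisotope technique: growth measured as [3H]-hypoxanthine uptake. IC50 is the concentration giving 50% reduction in parasite growth. Dihydroartemisinin was the positive control.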

Compound | Activity [1] | Activity [2] | Activity [3] | IC50 [4] [µM]
CC(=O)O[C@@H]1C[C@H]([C@H](C)[C@H]2CC=C(C)C(=O)O2)[C@@]2(C)CCC3=C(CC[C@@H]4C(=C3)C=CC(=O)OC4(C)C)[C@]12C [COLOSSOLACTONE E] | inactive | inactive | inactive | 10
C[C@H]1[C@@H](O)O[C@@H]2O[C@@]3(C)CC[C@H]4[C@H](C)CC[C@@H]1[C@@]24OO3 [ARTENIMOL] |  |  |  | 0.004
CC1=CC[C@@H]([C@@H](C)[C@H]2CC[C@@]3(C)C4=C(C=C5C=CC(=O)OC(C)(C)[C@@H]5CC4)CC[C@]23C)OC1=O | inactive | inactive | inactive | 6
CC1=CC[C@]2(OC[C@]34CCC5=C(CC[C@@H]6C(=C5)C=CC(=O)OC6(C)C)[C@]3(C)CC[C@@H]4[C@@H]2C)OC1=O | inactive | inactive | inactive | 10
